Experimental data published in ChEMBL document CHEMBL5325455, “Daphnanes diterpenes from the latex of Hura crepitans L. and their PKCζ-dependent anti-proliferative activity on colorectal cancer cells” (Bioorg Med Chem, 2023).
Activity calls are given as the source filed them. The calls are words filed in the database; no cut-off is given here.

Experiments:
Caco-2 [1] = assay: Cytostatic activity against human Caco-2 cells assessed as inhibition of cell growth at 1 ug/ml incubated for 48 hrs by MTS assay relative to control; format: functional
Method in brief: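 Caco-2 cells were seeded at 40 000/well 48 h before dosing. Compound was diluted from a 10 mg/mL DMSO stock into medium (0.125, 0.5 or 1 µg/mL final; DMSO ≤0.01%) and added in triplicate for 48 h. Viability was read by MTS absorbance at 490 nm and expressed relative to the DMSO control.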

Caco-2 [2] = assay: Induction of morphological changes in human Caco-2 cells assessed as reorganization of epithelial tissue architecture by measuring effect on actin density at 1 ug/ml preincubated for 30 mins with CRT0066854 hydrochloride followed by compound addition and measured after 48 hrs by Hoechst 3342 and phalloidin staining based confocal microscopic analysis; format: functional, cell-based; details: dose 1.0 µg/ml
Method in brief: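 CRT0066854 hydrochloride (2.5 µM) was added to Caco-2 cells 30 min before compound at 1 µg/mL. After 48 h, nuclei and actin cytoskeleton were labelled and confocal views taken with a 20X objective; duplicates from one experiment.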

Structure (SMILES)	inhibition at 1 µg/mL (Caco-2 [1])	Activity (Caco-2 [2])
C=C(C)[C@]12C[C@@H](C)[C@@]34O[C@](/C=C/[C@@H]5O[C@H]5CCCCCCCCC)(O[C@@H]1[C@@H]3[C@@H]1O[C@]1(CO)[C@@H](O)[C@]1(O)C(=O)C(C)=C[C@H]14)O2	30%	–
C=C(C)[C@]12C[C@@H](C)[C@@]34O[C@](/C=C/C=C/CCCCCCCCC)(O[C@@H]1[C@@H]3[C@@H]1O[C@]1(CO)[C@@H](O)[C@]1(O)C(=O)C(C)=C[C@H]14)O2	–	inactive
